# Source: PubChem BioAssay (Broad Institute)
# RAD54 branch = inhibitors of human RAD54 branch migration, primary screen, biochemical, fluorescence, single point; DNA repair and recombination protein RAD54-like (Homo sapiens), Q92698; RAD54 Holliday junction branch migration, FAM/BHQ fluorescence; inhibition, % at 10.4 µM; hit rate 0.14% among 360,000;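 active = mean normalized replicate activity at least 40 and at least half of replicates scoring 40 or more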;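 note: 0% = median of neutral control wells and 100% = median of positive control wells; inhibitors cause a drop in the FAM fluorescence signal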
# Ecoli rRNA inh = reduced GFP signal of wild-type E. coli, primary screen, bacterial rRNA inhibitor project, GFP/RFP fluorescence, OD600, single point; E. coli WT GFP vs humanized-ribosome RFP mutants, 24 h; stronger effect = lower value; DMSO median 0, no signal -100; GFP signal change (wild-type ribosome), % (concentration not given with the values); hit rate 1.6% among 350,000;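 active = significant combined selectivity score with lowered wild-type GFP, culture density cut under 30%, mutant RFP and density less affected; inactive = any of these conditions unmet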
# PglD DTNB = C. jejuni PglD acetyltransferase inhibitors, primary screen, biochemical, DTNB colorimetric, single point | UDP-N-acetylbacillosamine N-acetyltransferase PglD (Campylobacter jejuni) | purified PglD enzyme, DTNB colorimetric CoA detection | inhibition, % at 12.5 µM | hit rate 0.098% among 360,000 | AID 602405, 2012; in the data active = inhibition above about 16%, passing the limit was not always enough
# RAD52 inh = RAD52 DNA annealing inhibitors, primary screen, biochemical, FRET, single point, set 2 | recombinant RAD52 DNA annealing, FRET fluorescence | inhibition, % at 18.7 µM | hit rate 0.46% among 360,000 | AID 651710, 2012;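 active = every replicate showing at least 50% inhibition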
# Target sequence (P43351 whole entry, looked up): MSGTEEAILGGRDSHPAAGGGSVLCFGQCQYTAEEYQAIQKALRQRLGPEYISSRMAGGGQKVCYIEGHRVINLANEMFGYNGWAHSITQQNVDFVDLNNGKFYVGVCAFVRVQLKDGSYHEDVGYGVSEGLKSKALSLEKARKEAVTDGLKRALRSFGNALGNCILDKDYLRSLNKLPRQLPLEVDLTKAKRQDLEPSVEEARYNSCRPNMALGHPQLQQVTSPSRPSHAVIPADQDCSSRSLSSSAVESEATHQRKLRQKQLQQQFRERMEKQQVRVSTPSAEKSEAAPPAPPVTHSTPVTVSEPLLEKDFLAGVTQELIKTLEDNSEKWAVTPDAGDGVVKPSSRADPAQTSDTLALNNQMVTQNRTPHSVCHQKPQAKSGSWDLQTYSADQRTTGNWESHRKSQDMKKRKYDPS
# XiGFP reactiv = activators of inactive X chromosome reactivation, primary screen, imaging, XiGFP fibroblasts, GFP high-content imaging, set 2. XiGFP mouse fibroblasts, % GFP-positive cells imaging, 3 d; cells co-treated with 5-aza-dC sensitizer; scaled so ellipticine positive control = 100%. activation, % at 7.58 µM. hit rate 0.055% among 360,000. AID 743238, 2013;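 active = mean normalized replicate activation at least 10% and every replicate at or above 10%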;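 note: 0% = median of on-plate neutral control wells and 100% = ellipticine 6 µM median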
#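 material = 68-5-11 XiGFP fibroblast line | medium = DMEM plus 5-aza-dC sensitizer | schedule = 3 days compound exposure | benchmarks = positive control ellipticine, 6 µM final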
# E-selectin induc = E-selectin induction in HUVECs, primary screen, imaging, HUVEC, immunofluorescence imaging, single point; P16581; normalized: neutral wells 0, TNF-alpha wells 100; activation, % at 7.58 µM; hit rate 0.37% among 260,000;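 active = mean E-selectin-positive cell signal at least 10% of the positive control, reached in at least 60% of replicates, without over 20% cell loss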
#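 Test system – human umbilical vein endothelial cells (HUVEC), E-selectin induction · Input – 3,000 HUVEC seeded per well · Buffer or medium – EGM-2, gelatin · Compound dosing – single-point compound dose · Detection – immunofluorescence imaging · Measure – percent E-selectin-positive cells · Controls – TNF-alpha high, DMSO low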
# An asterisk follows results filed as active; . = no result shown; ! = not active in a repeat. This is a sample that favours compounds with a hit; in the whole collection about 2% have one here.
SMILES,RAD54 branch,Ecoli rRNA inh,PglD DTNB,RAD52 inh,XiGFP reactiv,E-selectin induc
COC(=O)C(Cc1csc2ccc(Cl)cc12)NC(=O)c1ccc(Cl)cc1 (stereo unspecified),.,-16*,.,-13,0,0
C[C@H](CO)N1C[C@H](C)[C@H](CN(C)Cc2cccc(C(=O)O)c2)Oc2ncc(C#C[C@@H](C)O)cc2C1=O,.,3,.,.,0,0
O=C(C[C@H]1CC[C@@H](NC(=O)Nc2ccccc2)[C@H](CO)O1)NCc1ccccn1,-6,4,-2,6,0,-1
CN(C)C(=O)C[C@@H]1CC[C@H](NC(=O)NC2CCCC2)[C@@H](CO)O1,-2,2,2,10,0,0
O=C(NNC(=S)NC1CCCCC1)c1sc2ccccc2c1Cl,.,-20*,.,-3,0,0
Cc1cccc(NC(=S)N2CCN(C(=O)c3ccco3)CC2)c1C,10,-13,-4,-7,0,0
COc1ccc(NC(=O)N(C)C[C@@H]2Oc3ccc(NC(=O)Cc4ccccc4)cc3CC(=O)N([C@@H](C)CO)C[C@@H]2C)cc1,6,-1,1,1,0,-6
O=C(NC(=S)NNC(=O)c1ccccc1O)c1cccc([N+](=O)[O-])c1,-6,-20,1,-15,0,0
CC(=O)n1cc(N(C(=O)CCl)c2ccc([N+](=O)[O-])cc2)c2ccccc21,-2,-36*,-1,-10,0,.
C[C@H](CO)N1C[C@H](C)[C@@H](CN(C)S(C)(=O)=O)Oc2ncc(C#CC3CCCCC3)cc2C1=O,-3,0,1,1,-1,0
CCOC(=O)c1nc2c(ccc3ccccc32)cc1C,3,-31*,-1,-9,0,0
Cc1ccsc1C(=O)OCC(=O)N(Cc1ccccc1)C(C)C,3,-30*,2,-9,0,0
C[C@H]1CN([C@@H](C)CO)C(=O)c2cc(NC(=O)CCC(F)(F)F)ccc2O[C@@H]1CN(C)Cc1ccc(C(F)(F)F)cc1,-9,-2,6,2,0,38*
CCOC(=O)/C(=N\Nc1ccccc1)P(=O)(c1ccccc1)c1ccccc1,8,-37*,-2,-7,0,0
O=C(C1CCC1)N1C[C@@H]2[C@H](c3ccccc31)[C@@H](CO)N2S(=O)(=O)c1ccccc1,-1,-7,1,9,0,0
COc1cccc(N2CCN(C(=O)c3ccc(CS(=O)Cc4ccccc4Cl)o3)CC2)c1 (stereo unspecified),0,-31*,3,1,0,0
O=C(C[C@H]1CC[C@H]2[C@@H](COC[C@@H](O)CN2Cc2ccc(F)cc2)O1)NCc1ccccc1Cl,-5,-3,2,4,0,0
O=C1c2ccccc2C(=O)c2c1ccc(C(=O)N1CCCCC1)c2NCCO,14,.,1,.,.,.
CCCC(=O)Nc1ccc2c(c1)C(=O)N(C)C[C@H](OC)[C@H](C)CN(C(=O)C1CCCC1)[C@H](C)CO2,-1,-4,-3,-2,0,1
Cc1onc(-c2ccccc2)c1C(=O)N/N=C/c1c[nH]c2ccccc12,3,-27,7,-93,0,.
COc1cc(C)ccc1OCc1cc(C(=O)N2CCC(c3ccc(F)cc3)C2)no1 (stereo unspecified),4,-14*,2,-106,0,.
S=c1[nH]nc(SCc2ccccc2)c2[nH]cnc12,3,-17*,9,-21,0,1
O=C(C[C@H]1C=C[C@@H](NS(=O)(=O)c2ccc(F)cc2)[C@H](CO)O1)NC1CCCCC1,0,1,-2,-8,-1,1
O=C(CSc1nccc(=O)[nH]1)N1c2ccccc2CCc2ccccc21,0,-34*,-3,-13,.,.
O=C(CCl)Nc1cn(-c2ccccc2)nc1-c1ccc(F)cc1,.,-24*,.,-19,0,1
SMILES,RAD54 branch,Ecoli rRNA inh,PglD DTNB,RAD52 inh,XiGFP reactiv,E-selectin induc
COc1ccccc1NC(=O)N1CC[C@@H]2[C@H]1c1cc(-c3cccc(F)c3)ccc1N(C)[C@H]2CO,-7,0,2,2,0,0
COc1cccc(CN2C[C@@H]3N[C@H](C2)C3c2ccc(-c3ccccc3C)cc2)c1 (stereo partly specified),.,-54,.,.,0,0
CCOc1ccc(/C=N/Nc2ccccn2)cc1,.,3,.,7,0,31*
O=C(NCC(c1ccc(F)cc1)N1CCOCC1)c1ccc([N+](=O)[O-])o1 (stereo unspecified),1,-18*,-3,-8,0,0
Cc1cc(O)cc(=O)n1-c1ccc(Cl)c(C(F)(F)F)c1,.,15,.,-44,0,0
CNC[C@H]1Oc2ccc(NS(=O)(=O)c3ccc(OC)cc3)cc2CC(=O)N([C@@H](C)CO)C[C@@H]1C,-2,0,-2,4,-1,60*
CC(C)NC(=O)Nc1ccc2c(c1)C(=O)N([C@@H](C)CO)C[C@H](C)[C@H](CN(C)Cc1ccc(C(F)(F)F)cc1)O2,-19,1,1,-11,0,51*
O=C(NCc1cccc(F)c1)[C@H]1[C@H](CO)[C@H]2Cn3c(ccc(-c4cccnc4)c3=O)[C@@H]1N2CC1CC1,2,1,3,-5,0,0
COc1ccc(N2CCN(c3ncnc4scc(-c5ccc(F)cc5)c34)CC2)cc1,-5,-24*,-4,-9,0,.
COc1ccc(OCC(=O)N/N=C2\CCCCc3ccccc32)cc1,.,-29*,.,-13,0,0
O=C(COC(=O)COc1ccc(Cl)cc1Br)NCCC1=CCCCC1,9,2,5,-6,0,29*
O/N=C\c1ccccc1Oc1ccc(F)cc1,.,-25*,.,-10,0,.
CCCC#Cc1ccc2c(c1)O[C@H](CN(C)S(=O)(=O)c1cccc(OC)c1)[C@@H](C)CN([C@H](C)CO)S2(=O)=O,.,8,.,.,0,0
CCOC(=O)Cn1c(=O)oc2cc(S(=O)(=O)N(C)c3cccc(C)c3)ccc21,.,-22*,.,-89,0,3
